Test results taken from ChEMBL document CHEMBL1129736, “Bisphenolic compounds that enhance cell cation transport are found in commercial phenol red” (1996).

Tests used:
HFF [1] = experiment: Effect of compound on Na+ ion content of HFF (Human foreskin fibroblasts) Cells at 3 ug/mL; assay type: functional
[2] = K+ / Na+ ratio in HF(Human foreskin fibroblasts) cells; assay type: functional
HFF [3] = experiment: Effect of compound on K+ ion content of HFF (Human foreskin fibroblasts) Cells at 3 ug/mL; assay type: functional
HFF [4] = experiment: Effect of compound on Na+ ion content of HFF (Human foreskin fibroblasts) Cells at 125 ng/mL; assay type: functional
HFF [5] = experiment: Effect of compound on K+ ion content of HFF (Human foreskin fibroblasts) Cells at 125 ng/mL; assay type: functional
HFF [6] = experiment: Effect of compound on K+ ion content of HFF (Human foreskin fibroblasts) Cells at 30 ng/mL; assay type: functional
Summary of the method: (§1)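 Human foreskin fibroblasts were grown in 6 cm dishes in DMEM with 10% FBS and antibiotics at 37 °C in CO2/air, pH 7.2-7.4, at 5 × 10⁵ to 2 × 10⁶ cells/dish. Medium was swapped for serum-free test solution by four rinses. Incubation was 45 min, or 30 min in expt III, at 37 °C. Dishes were washed six times with iced MgCl2 or MgSO4. Read-out was K⁺ or Na⁺ per dish (10⁸ × mol), mean of duplicate dishes.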

[7] = K+ / Na+ ratio in HF(Human foreskin fibroblasts) cells at 100 ng/mL; assay type: functional
Summary of the method: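 HF cells were in 6 cm dishes at 5 × 10⁵ to 2 × 10⁶ cells/dish. Growth medium was replaced with serum-free test solution by four rapid rinses. Incubation was 45 min at 37 °C in CO2/air. Dishes were rinsed six times with iced 0.1 M MgCl2 and intracellular K⁺ and Na⁺ were assayed. The K⁺/Na⁺ ratio is the mean of duplicate dishes.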

HFF [8] = experiment: Effect of compound on Na+ ion content of HFF (Human foreskin fibroblasts) Cells at 0.03 ug/mL; assay type: functional; summary of the method: as §1
HFF [9] = experiment: Effect of compound on Na+ ion content of HFF (Human foreskin fibroblasts) Cells at 10 ng/mL; assay type: functional; summary of the method: as §1
HFF [10] = experiment: Effect of compound on K+ ion content of HFF (Human foreskin fibroblasts) Cells at 10 ng/mL; assay type: functional; summary of the method: as §1
HFF [11] = experiment: Effect of compound on K+ ion content of HFF (Human foreskin fibroblasts) Cells at 100 ng/mL; assay type: functional; summary of the method: as §1
HFF [12] = experiment: Effect of compound on Na+ ion content of HFF (Human foreskin fibroblasts) Cells at 30 ng/mL; assay type: functional; summary of the method: as §1
HFF [13] = experiment: Effect of compound on K+ ion content of HFF (Human foreskin fibroblasts) Cells at 4.8 ug/mL; assay type: functional
HFF [14] = experiment: Effect of compound on Na+ ion content of HFF Cells at 4.8 ug/mL; assay type: functional, Homo sapiens
HFF [15] = experiment: Effect of compound on Na+ ion content of HFF (Human foreskin fibroblasts) Cells at 31 ng/mL; assay type: functional; summary of the method: as §1
HFF [16] = experiment: Effect of compound on Na+ ion content of HFF (Human foreskin fibroblasts) Cells at 15.6 ng/mL; assay type: functional; summary of the method: as §1
HFF [17] = experiment: Effect of compound on Na+ ion content of HFF (Human foreskin fibroblasts) Cells at 62.5 ng/mL; assay type: functional; summary of the method: as §1
HFF [18] = experiment: Effect of compound on K+ ion content of HFF (Human foreskin fibroblasts) Cells at 15.6 ng/mL; assay type: functional; summary of the method: as §1
HFF [19] = experiment: Effect of compound on K+ ion content of HFF (Human foreskin fibroblasts) Cells at 31 ng/mL; assay type: functional; summary of the method: as §1
HFF [20] = experiment: Effect of compound on K+ ion content of HFF (Human foreskin fibroblasts) Cells at 62.5 ng/mL; assay type: functional; summary of the method: as §1
HFF [21] = experiment: Effect of compound on Na+ ion content of HFF (Human foreskin fibroblasts) Cells at 0.1 ug/mL; assay type: functional; summary of the method: as §1
HFF [22] = experiment: Effect of compound on K+ ion content of HFF (Human foreskin fibroblasts) Cells at 0.03 ug/mL; assay type: functional; summary of the method: as §1
HFF [23] = experiment: Effect of compound on K+ ion content of HFF (Human foreskin fibroblasts) Cells at 0.3 ug/mL; assay type: functional; summary of the method: as §1
HFF [24] = experiment: Effect of compound on Na+ ion content of HFF (Human foreskin fibroblasts) Cells at 0.3 ug/mL; assay type: functional; summary of the method: as §1
HFF [25] = experiment: Effect of compound on K+ ion content of HFF (Human foreskin fibroblasts) Cells at 0.1 ug/mL; assay type: functional; summary of the method: as §1
HFF [26] = experiment: Effect of compound on K+ ion content of HFF (Human foreskin fibroblasts) Cells at 2.4 ug/mL; assay type: functional; summary of the method: as §1
HFF [27] = experiment: Effect of compound on Na+ ion content of HFF (Human foreskin fibroblasts) Cells at 4.8 ug/mL (Expt II); assay type: functional; summary of the method: as §1
HFF [28] = experiment: Effect of compound on Na+ ion content of HFF (Human foreskin fibroblasts) Cells at 4.8 ug/mL (Expt III); assay type: functional; summary of the method: as §1
HFF [29] = experiment: Effect of compound on K+ ion content of HFF (Human foreskin fibroblasts) Cells at 4.8 ug/mL (Expt II); assay type: functional; summary of the method: as §1
HFF [30] = experiment: Effect of compound on Na+ ion content of HFF (Human foreskin fibroblasts) Cells at 2.4 ug/mL; assay type: functional; summary of the method: as §1
HFF [31] = experiment: Effect of compound on K+ ion content of HFF (Human foreskin fibroblasts) Cells at 4.8 ug/mL (Expt III); assay type: functional; summary of the method: as §1
HFF [32] = experiment: Effect of compound on Na+ ion content of HFF (Human foreskin fibroblasts) Cells at 4.8 ug/mL; assay type: functional; summary of the method: as §1

**Q.** Which “Na+ ion content” value (HFF [1]) does the source give for `COc1ccc(CCN(C)CCCC(C#N)(c2ccc(OC)c(OC)c2)C(C)C)cc1OC.Oc1ccc(C2(c3ccc(O)cc3)c3ccccc3-c3ccc(O)cc32)cc1` (centres undefined) here?
**A.** Its value is 2100000000.

**Q.** And the K+/Na+ ratio [2]?
**A.** The K+/Na+ ratio was 0.71.

**Q.** What about the K+ Ion content (HFF [3]) of the same compound?
**A.** The K+ Ion content was 150 nmol/dish.

**Q.** For `COc1ccc(CCN(C)CCCC(C#N)(c2ccc(OC)c(OC)c2)C(C)C)cc1OC.Oc1ccc(C2(c3ccc(O)cc3)c3ccccc3-c3cc(O)ccc32)cc1` (centres undefined), which “Na+ ion content” value (HFF [4]) is on record?
**A.** The value was 1600000000.

**Q.** And the “K+ Ion content” value (HFF [5])?
**A.** Its value is 2000000000.

**Q.** And the K+/Na+ ratio [2]?
**A.** Its K+/Na+ ratio is 1.3.

**Q.** With `Oc1ccc(C2(c3ccc(O)cc3)c3ccccc3-c3c(O)cccc32)cc1` as the compound, how does the K+ Ion content (HFF [6]) read?
**A.** The K+ Ion content was 240 nmol/dish.

**Q.** What about the K+/Na+ ratio [7] of the same compound?
**A.** The K+/Na+ ratio was 0.29.

**Q.** What about the Na+ ion content (HFF [8]) of the same compound?
**A.** The Na+ ion content was 1.1e+09.

**Q.** And the “Na+ ion content” value (HFF [9])?
**A.** The value was 710000000.

**Q.** And the K+ Ion content (HFF [10])?
**A.** The K+ Ion content was 300 nmol/dish.

**Q.** What about the K+ Ion content (HFF [11]) of the same compound?
**A.** The K+ Ion content was 67 nmol/dish.

**Q.** What about the Na+ ion content (HFF [12]) of the same compound?
**A.** Its Na+ ion content is 110 nmol/dish.

**Q.** With `COc1ccc(CCN(C)CCCC(C#N)(c2ccc(OC)c(OC)c2)C(C)C)cc1OC.Oc1ccc(C2(c3ccc(O)cc3)c3ccccc3Oc3ccccc32)cc1` (centres undefined) as the compound, how does the K+ Ion content (HFF [13]) read?
**A.** Its K+ Ion content is 370 nmol/dish.

**Q.** And the K+/Na+ ratio [2]?
**A.** Its K+/Na+ ratio is 3.4.

**Q.** What about the “Na+ ion content” value (HFF [14]) of the same compound?
**A.** Its value is 1100000000.

**Q.** Which results are given for `Oc1ccc(C2(c3ccc(O)cc3)c3ccccc3-c3cc(O)ccc32)cc1`?
**A.** Na+ ion content (HFF [15]): 1200000000; Na+ ion content (HFF [4]): 3800000000; K+ Ion content (HFF [5]): 520000000; Na+ ion content (HFF [16]): 800000000; Na+ ion content (HFF [17]): 290 nmol/dish; K+ Ion content (HFF [18]): 3e+09; K+ Ion content (HFF [19]): 270 nmol/dish; K+ Ion content (HFF [20]): 100 nmol/dish

**Q.** Which “Na+ ion content” value (HFF [21]) does the source give for `Oc1ccc(C2(c3ccc(O)cc3)c3ccccc3-c3ccc(O)cc32)cc1` here?
**A.** Its value is 2400000000.

**Q.** And the K+ Ion content (HFF [22])?
**A.** The K+ Ion content was 280 nmol/dish.

**Q.** And the K+ Ion content (HFF [23])?
**A.** Its K+ Ion content is 38 nmol/dish.

**Q.** And the “Na+ ion content” value (HFF [8])?
**A.** Its value is 350000000.

**Q.** And the “Na+ ion content” value (HFF [1])?
**A.** Its value is 3900000000.

**Q.** And the “Na+ ion content” value (HFF [24])?
**A.** The value was 3500000000.

**Q.** What about the K+ Ion content (HFF [3]) of the same compound?
**A.** Its K+ Ion content is 55 nmol/dish.

**Q.** What about the “K+ Ion content” value (HFF [25]) of the same compound?
**A.** The value was 870000000.

**Q.** With `Oc1ccc(C2(c3ccc(O)cc3)c3ccccc3Oc3ccccc32)cc1` as the compound, how does the K+ Ion content (HFF [26]) read?
**A.** The K+ Ion content was 340 nmol/dish.

**Q.** And the Na+ ion content (HFF [27])?
**A.** Its Na+ ion content is 270 nmol/dish.

**Q.** And the Na+ ion content (HFF [28])?
**A.** The Na+ ion content was 290 nmol/dish.

**Q.** And the K+ Ion content (HFF [29])?
**A.** The K+ Ion content was 240 nmol/dish.

**Q.** And the Na+ ion content (HFF [30])?
**A.** The Na+ ion content was 190 nmol/dish.

**Q.** And the K+ Ion content (HFF [31])?
**A.** Its K+ Ion content is 25 nmol/dish.

**Q.** What does the source list for `C=C[C@H]1CN2CC[C@H]1C[C@H]2[C@H](O)c1ccnc2ccc(OC)cc12.Oc1ccc(C2(c3ccc(O)cc3)c3ccccc3-c3cc(O)ccc32)cc1`?
**A.** Na+ ion content (HFF [4]): 2200000000; K+ Ion content (HFF [5]): 2000000000; K+/Na+ ratio [2]: 0.91

**Q.** For `C=C[C@H]1CN2CC[C@H]1C[C@H]2[C@H](O)c1ccnc2ccc(OC)cc12.Oc1ccc(C2(c3ccc(O)cc3)c3ccccc3Oc3ccccc32)cc1`, which “Na+ ion content” value (HFF [32]) is on record?
**A.** Its value is 1200000000.

**Q.** And the K+ Ion content (HFF [13])?
**A.** Its K+ Ion content is 270 nmol/dish.

**Q.** And the K+/Na+ ratio [2]?
**A.** Its K+/Na+ ratio is 2.3.
